MrgX1 PAM = human MrgX1 positive allosteric modulation, primary screen | hit rate 0.63% among 310,000 | B-score at 10 µM | MrgX1-HEK293, Fluo-4 calcium flux, FDSS; stronger effect = higher value;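 active means plate-corrected calcium response at least 3 library SD above typical, normal starting fluorescence, not activating the receptor alone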;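 further: compound read alongside a low EC10 to EC30 dose of BAM8-22 agonist; peak minus trough fluorescence over baseline measured at the second addition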
Target sequence (Q96LB2 whole entry, looked up): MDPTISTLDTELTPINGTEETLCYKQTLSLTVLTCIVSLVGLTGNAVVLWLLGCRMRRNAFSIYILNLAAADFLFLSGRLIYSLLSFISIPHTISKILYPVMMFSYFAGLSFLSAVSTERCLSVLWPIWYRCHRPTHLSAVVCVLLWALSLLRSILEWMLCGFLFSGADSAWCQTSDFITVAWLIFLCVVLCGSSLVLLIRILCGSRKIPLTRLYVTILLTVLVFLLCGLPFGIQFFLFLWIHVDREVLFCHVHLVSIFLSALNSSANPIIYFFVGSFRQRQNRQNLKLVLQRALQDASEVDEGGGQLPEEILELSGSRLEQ
MrgX1 agonist = human MrgX1 receptor agonism, primary screen; MrgX1-HEK293 cells, Fluo-4 calcium fluorescence, agonist mode; stronger effect = higher value; B-score at 10 µM; AID 588627; hit rate 0.44% among 310,000;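 active means calcium response B-score plate-corrected fluorescence ratio at least 3 library SD, with starting fluorescence B-score inside 5 SD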
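Material – MrgX1-expressing HEK293 cells · Input – 15,000 cells seeded per well · Dosing – compound as first of three additions · Times – overnight seeding, then 1 h dark dye loading · Measured by – kinetic Fluo-4 NW fluorescence of intracellular calcium · Read-out – B-scored fluorescence response ratio · Benchmarks – positive and negative control wells on each plate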
MrgX1 antagonist = human MrgX1 receptor antagonism, primary screen; MRGX1-HEK293 calcium flux, Fluo-4, BAM8-22 antagonism; stronger effect = lower value; B-score at 10 µM; hit rate 1.3% among 310,000; AID 588676;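 active means calcium-response B-score plate-corrected more than 3 library SD below zero, starting fluorescence within 5 deviations, no agonist response on first addition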;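 further: peak minus trough fluorescence over baseline after final BAM8-22 challenge near maximal dose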
RGS4 pot = RGS4 potentiation or activation | HEK293 M3R/inducible RGS4, carbachol calcium flux Fluo4; stronger effect = lower value | B-score at 10 µM | hit rate 0.92% among 310,000;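 active means B-score of the integrated calcium signal more than 4 SD below the library mean, with starting fluorescence not abnormally high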;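 further: negative B-score means reduced calcium response which marks RGS4 activation or potentiation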
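Reagent: ECmax carbachol challenge; Test system: M3R-expressing HEK293 line, RGS4 induced by doxycycline; Schedule: overnight RGS4 induction, 30 min dye load 37 °C, 20 min compound RT; Detection: calcium dye Fluo4 fluorescence; Read-out: Agonist-evoked peak-minus-minimum fluorescence over baseline, integrated ratio, B score.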
RGS4 inh = human RGS4 inhibition. AID 463165. P49798. B-score at 10 µM. HEK293 M3R/RGS4 inducible, Fluo-4 calcium flux; stronger effect = higher value; triggered by carbachol at its EC20. hit rate 0.45% among 310,000;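 active means B-score, a plate-corrected calcium signal, over three deviations above library mean, with baseline fluorescence within five deviations of library mean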;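 further: RGS4 expression induced by doxycycline in cells with stable M3 receptor; B-score is computed from the integrated fluorescence ratio over baseline after carbachol; higher B-score means a larger calcium signal and so more RGS4 inhibition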
Target sequence (P49798 whole entry, looked up): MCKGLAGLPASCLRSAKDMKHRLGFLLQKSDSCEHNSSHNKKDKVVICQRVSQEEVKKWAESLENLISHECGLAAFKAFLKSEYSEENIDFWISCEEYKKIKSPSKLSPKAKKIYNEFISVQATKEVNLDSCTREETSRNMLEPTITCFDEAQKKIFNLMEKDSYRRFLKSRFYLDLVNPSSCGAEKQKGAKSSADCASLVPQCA
RGS4 act valid = confirmation of RGS4 activators. hit rate 89% among 1,100. HEK293 M3R/RGS4 inducible, carbachol calcium flux Fluo4. shares compounds with RGS4 pot. inhibition, % at 10 µM. AID 602282;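 active means inhibition above 3 SD of the buffer control wells, cut at about 41% in these data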;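 further: signal is the integrated peak-minus-minimum Fluo4 fluorescence over baseline ratio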
M3R Ca counter = RGS4 activator counter-screen hit in non-induced cells | inhibition, % at 10 µM | shares compounds with RGS4 pot | HEK293 M3R non-induced RGS4, Fluo4 calcium flux; after carbachol challenge at its EC90 | AID 602283 | hit rate 82% among 1,100;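 active means inhibition exceeding 3 SD of buffer-only control wells, cut at about 26% in these data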;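 further: percent drop in integrated peak-minus-baseline over baseline Fluo4 ratio after carbachol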
* hit, by the source's call; i = inactive; x = no result given. Shown are actives, neighbours in structure and some others; about 3.5% of the full set was active somewhere.

SMILES	MrgX1 PAM	MrgX1 agonist	MrgX1 antagonist	RGS4 pot	RGS4 inh	RGS4 act valid	M3R Ca counter
COc1[nH]c(/N=C/c2ccccc2)c(C#N)c1C#N	i	i	i	-8.37*	i	0.0	0.0
Cc1cc(=O)oc2cc(OC(=O)C3CCN(C(=O)c4ccc(F)cc4)CC3)ccc12	i	i	i	i	i	x	x
CCOC(=O)N1CCC(NC2CCCCCCC2)CC1	i	i	i	-8.1*	i	82.0*	0.0
Cc1nn(-c2ccccc2)c(Cl)c1C(=O)OCC(=O)NCCc1ccccc1	i	i	i	-7.96*	i	44.5*	0.0
Cc1ccc(-c2nc(S(=O)(=O)c3ccc(C)cc3)c(SCC(N)=O)o2)cc1	i	i	i	i	i	x	x
CCN(CC(=O)NCCCN1CCOCC1)S(=O)(=O)c1ccc(F)cc1	i	i	i	i	i	x	x
Cc1ccc(OCc2nnc(NC(=O)c3cccnc3)s2)cc1	i	i	i	i	i	x	x
O=[N+]([O-])c1ccc(O)c(C=Nc2ccc3c(c2)OCCO3)c1	i	i	i	i	i	x	x
CCOC(=O)c1sc2nc(C)nc(NCc3ccc(Cl)cc3)c2c1C	i	i	i	-7.78*	i	90.5*	42.3*
Cc1cccc(OCC(=O)Nc2cccc(-c3nnc(-c4ccccc4)o3)c2)c1C	i	i	i	i	i	x	x
COc1ccccc1CNC(=O)C1CCC(CNS(=O)(=O)c2ccc(C)cc2)CC1 (centres undefined)	i	i	i	i	i	x	x
C=C1CCN(c2ccc(C(=O)NCCC)cc2[N+](=O)[O-])CC1	i	i	i	i	i	x	x
S=c1[nH]c2ccc(Cc3ccc4[nH]c(=S)[nH]c4c3)cc2[nH]1	i	i	i	i	i	x	x
COc1ccccc1NS(=O)(=O)c1ccc(C)c(C(N)=O)c1	i	i	i	i	i	x	x
CC(=O)N1c2ccc(S(=O)(=O)N(C)CC(=O)Nc3cccc(C)c3)cc2CC1C (centres undefined)	i	i	i	i	i	x	x
CC(CCN1C(Nc2ccccc2)=NC[C@@H]1Cc1ccccc1)c1ccccc1 (some centres undefined)	i	i	i	i	i	x	x
O=C(CSc1nc(-c2ccccc2Cl)ns1)c1ccc(Cl)cc1	i	i	i	-8.24*	i	77.0*	40.8*
COC(=O)c1c(NC(=O)CN2C(=O)NC3(CCC(C(C)(C)C)CC3)C2=O)sc2c1CCCCC2 (centres undefined)	i	i	i	i	i	x	x
O=[N+]([O-])c1cccc(-c2ccc(/C=N/Nc3nc(N4CCCCC4)nc(N4CCCCC4)n3)o2)c1	i	i	i	-12.6*	i	81.0*	83.8*
Cc1cc(NC(=O)CCN2C(=O)C3C4C=CC(C4)C3C2=O)ccc1Br (centres undefined)	i	i	i	i	i	x	x
O=C(CNc1ccc(Br)cc1)c1ccc(Br)s1	i	i	i	i	i	x	x
Cc1ccc2c(c1)NC(=O)C(CC(=O)Nc1ccc(CN3CCC(C)CC3)cc1)O2 (centres undefined)	i	i	i	-7.69*	i	92.0*	94.8*
CCOC(=O)Cn1c(COc2ccccc2OC)[n+](C)c2ccccc21	i	i	i	i	i	x	x
CC(C)(C)c1ccccc1OCC(=O)Nc1ccccc1C(=O)NCc1cccnc1	i	i	i	-11.1*	i	87.5*	59.3*
O=C1CC(c2ccco2)Cc2nc(N3CCN(Cc4ccc5c(c4)OCO5)CC3)ncc21 (centres undefined)	i	i	i	-8.94*	i	88.5*	65.3*
SMILES	MrgX1 PAM	MrgX1 agonist	MrgX1 antagonist	RGS4 pot	RGS4 inh	RGS4 act valid	M3R Ca counter
CN(C)CCC1Sc2ccccc2Oc2ccccc21 (centres undefined)	i	i	i	-7.64*	i	73.5*	83.8*
CC(C)CCn1c(O)c(N=NC(=O)Cn2ccc(C(F)(F)F)n2)c2ccccc21	i	i	i	-15.4*	i	44.5*	83.8*
CN(C)N=Nc1nc2c(c(=O)n(C)c(=O)n2C)n1C	i	i	i	i	i	x	x
COc1cc(/C=N/c2oc(-c3ccccc3)cc2C#N)ccc1O	i	i	i	-7.75*	i	0.0	0.0
CCc1nc2ccccc2c(C(=O)OCC(=O)Nc2cccc(S(=O)(=O)NC3=NCCCCC3)c2)c1C	i	i	i	-7.71*	i	63.5*	0.0
Cc1ccc(C)c(-n2c3nc(=O)n(C)c(=O)c-3cc3ccccc32)c1	i	i	i	-11.6*	i	0.0	0.0
CCN(C(=O)c1cccc(S(=O)(=O)N(C)C)c1)C12CC3CC(CC(C3)C1)C2	i	i	i	i	i	x	x
Cc1ccc([C@@H]2CC=C(C(=O)O)[C@H](c3ccccc3F)N2S(=O)(=O)c2ccc(C)cc2)cc1	8.93*	i	i	x	x	x	x
O=C(COC(=O)c1cc[n+]([O-])cc1)Nc1c(Cl)cccc1C(F)(F)F	i	i	i	i	i	x	x
CC(C)(C)c1ccc(/C=N/OCC(=O)NCc2ccc(F)cc2)cc1	i	i	i	i	i	x	x
COc1ccc(C(=O)NC(=S)NNC(=O)c2cnccn2)cc1OC	i	i	i	i	i	x	x
C#CCOCCOCCOCCNc1nc(N2CCN(C(=O)CCCCCCCCCCNC(=O)[C@H](CO)n3cc(CCCSC)nn3)CC2)nc(N2CCN(C(=O)CCCCCCCCCCNC(=O)[C@H](CCCN=C(N)N)n3cc(C[C@@H](C)CC)nn3)CC2)n1	i	i	i	x	x	x	x
COc1ccc(-c2csc3nc(C)nc(N4CCN(C(C)=O)CC4)c23)cc1OC	i	i	i	i	i	x	x
Cn1cc(CN2C[C@]3(C)C[C@H]2CC(C)(C)C3)c(-c2ccc3c(c2)OCCO3)n1	i	i	i	-8.94*	i	88.0*	46.8*
Cc1ccc(CCNC(=O)Cn2ccc3cc(S(=O)(=O)N4CCCC4)ccc32)cc1	i	i	i	i	i	x	x
Cc1ccc(/C=C/S(=O)(=O)Nc2ccc(C)cc2)cc1	i	i	i	-9.76*	i	90.0*	44.3*
O=Nc1c(-c2c(O)[nH]c3cc(Br)ccc23)[nH]c2ccccc12	i	i	i	i	i	x	x
O=C(N/N=C/c1cccc([N+](=O)[O-])c1)C(=O)N1CCCCCC1	i	i	i	i	i	x	x
O=C(CN1CCCCC1)Nc1ccccc1Oc1ccccc1	i	i	i	-8.17*	i	61.0*	83.8*
Cc1nc(CN2CCN(Cc3nc(C(c4ccccc4)c4ccccc4)no3)CC2)cs1	i	i	i	-13*	i	92.5*	79.3*
Cc1cc(C)c2[nH]c(C)c(CN3CCCCCC3)c(=O)c2c1	i	i	i	-10.9*	i	42.0*	83.8*

Screening results from PubChem.
